Active and inactive are the calls of the source. Unless noted, no stated cut-off is given here; in the data, active means inhibition above about 30%; inactive means the rest.
Legend:
[1] = Her2 expression decrease, cell viability multiplex – SKBR3 breast tumor cells, AlphaScreen, ATP viability, primary screen (AID 461;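 active means Her2 level under about 52% in both replicate screens, with viability over 70% of control, limit read from the data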;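 on Her2 level: lower value means less Her2 protein in the cells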;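 on viability: percent of carrier control wells set as 100% viability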); settings: SKBR3 Her2 protein level, 18-24 h, measured here: SKBR3 viability, ATP luminescence, at 10 µM
[2] = molecular target: Receptor tyrosine-protein kinase erbB-2 (Homo sapiens) (UniProt P04626); assay: as above; settings: 18-24 h, at 10 µM, stronger effect = lower value
Receptor tyrosine-protein kinase erbB-2 (Homo sapiens), sequence (P04626 whole entry, looked up): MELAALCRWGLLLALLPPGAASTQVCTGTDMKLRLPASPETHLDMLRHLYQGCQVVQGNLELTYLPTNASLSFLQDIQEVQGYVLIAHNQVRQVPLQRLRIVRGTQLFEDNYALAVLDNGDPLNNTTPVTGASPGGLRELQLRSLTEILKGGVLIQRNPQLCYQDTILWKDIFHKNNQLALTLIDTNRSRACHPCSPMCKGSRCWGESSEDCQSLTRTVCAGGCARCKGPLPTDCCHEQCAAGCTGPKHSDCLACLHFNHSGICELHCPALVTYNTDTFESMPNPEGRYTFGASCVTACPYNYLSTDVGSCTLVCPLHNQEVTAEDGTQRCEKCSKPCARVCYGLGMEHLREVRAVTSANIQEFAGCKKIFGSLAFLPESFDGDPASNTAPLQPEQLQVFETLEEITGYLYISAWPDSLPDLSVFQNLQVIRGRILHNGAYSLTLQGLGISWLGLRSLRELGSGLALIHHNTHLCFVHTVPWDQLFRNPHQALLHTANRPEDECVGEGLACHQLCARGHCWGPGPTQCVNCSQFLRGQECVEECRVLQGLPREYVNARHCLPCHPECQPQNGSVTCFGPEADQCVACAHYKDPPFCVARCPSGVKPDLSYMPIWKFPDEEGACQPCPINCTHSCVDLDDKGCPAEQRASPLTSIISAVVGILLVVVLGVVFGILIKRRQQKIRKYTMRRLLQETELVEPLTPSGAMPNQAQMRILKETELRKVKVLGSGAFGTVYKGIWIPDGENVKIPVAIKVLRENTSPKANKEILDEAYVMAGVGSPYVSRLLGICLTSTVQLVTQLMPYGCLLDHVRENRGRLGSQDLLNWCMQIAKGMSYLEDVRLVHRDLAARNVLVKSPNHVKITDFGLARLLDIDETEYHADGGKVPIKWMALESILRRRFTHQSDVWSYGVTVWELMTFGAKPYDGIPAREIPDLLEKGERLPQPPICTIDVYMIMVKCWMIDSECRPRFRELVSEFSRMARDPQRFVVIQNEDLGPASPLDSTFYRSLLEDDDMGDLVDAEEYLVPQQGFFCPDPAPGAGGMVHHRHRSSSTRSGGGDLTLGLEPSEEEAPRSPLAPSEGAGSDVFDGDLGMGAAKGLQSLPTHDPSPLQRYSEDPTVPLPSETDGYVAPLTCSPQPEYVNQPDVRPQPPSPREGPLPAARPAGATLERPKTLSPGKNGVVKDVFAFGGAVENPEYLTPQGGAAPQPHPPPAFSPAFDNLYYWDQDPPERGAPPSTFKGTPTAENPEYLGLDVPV

[3] = reduced viability of SK-BR-3 breast cancer cells – cell-based, 24 h, human, pilot screen (AID 572;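 active means viability at or below 10% of carrier control in both of two separate runs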;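 further: compound exposure lasted between 18 and 24 h rather than exactly 24 h; 100% = carrier-treated control wells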); settings: SK-BR-3 viability, CellTiter-Glo luminescence, at 10 µM, stronger effect = lower value
[4] = HUVEC growth inhibition – cell-based, human, primary screen (AID 575;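 active means viability at or below 30% in both replicate assays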;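 further: 100% = median of untreated cell wells with 0.1% DMSO on each plate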); settings: HUVEC proliferation, CellTiter-Glo luminescence, 72 h; at 10 µM; stronger effect = lower value
Method in brief: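 Assay system: Primary human umbilical vein endothelial cells | Quantity: 1250 cells per well | Medium: Supplemented EBM, 2% fetal bovine serum | Detection: CellTiter-Glo luminescence measuring cellular ATP | Read-out: % viability vs DMSO wells | Plate: Collagen-coated 384-well format | Times: 72 h exposure, 37 °C, 5% CO2, 30 min RT equilibration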

[5] = H69AR cell proliferation blockers – human, duplicate replicates, primary screen (AID 580;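 active means viability at or under a set limit in both replicates, limit being median viability minus 3 SD, cut at about 48% in these data, passing the limit was not always enough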;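 further: 100% = mean luminescence of untreated wells and 0% = no signal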); settings: H69AR lung tumor cells viability, ATP luminescence, 72 h; at 10 µM; stronger effect = lower value
[6] = MRP1 drug-resistance reversers in H69AR cells – cell-based, doxorubicin co-treatment, pilot screen (AID 601;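 active means viability loss from added drug above about 55%, and viability with drug at most 40%, in both replicates, limit read from the data, passing the limit was not always enough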); settings: CellTiter-Glo, 72 h, at 10 µM; for differential viability (reversal): stronger effect = higher value
[7] = yeast transport mutant growth inhibition pilot in 384-well plates, post-Golgi transport modulator project (AID 636; in the data active means inhibition above about 31%); settings: absorbance 615 nm, about 18 h, stronger effect = higher value
[8] = growth suppression of yeast trafficking mutant, preliminary HTS, modulators of trafficking downstream of Golgi apparatus project, 1536-format plate, OD 615 nm (AID 637); settings: yeast transport mutant growth, absorbance 615 nm, 18 h; stronger effect = higher value
[9] = H69AR cells + 2 uM doxorubicin, measured here: viability with 2 uM doxorubicin, stronger effect = lower value
[10] = H69AR cells, compound alone cytotoxicity

CCCn1c(-c2ccc(F)cc2)cnc1SCC(=O)O
viability [1]: 128%
Her2 level [2]: 98.5% (inactive)
viability [3]: 128% (inactive)
viability [4]: 101% (inactive)
viability [5]: 84.8% (inactive)
differential viability (reversal) ([6]; H69AR cells + 2 uM doxorubicin): 3.56% (inactive)
viability [6, 9]: 81.2%
viability [6, 10]: 84.8%
inhibition [7]: -3.33% (inactive)
inhibition [8]: 2.79% (inactive)

Cn1c2c(c(=O)n(C)c1=O)C(c1cccc(Br)c1)C1C(=O)c3ccccc3C1=N2 (stereo not given)
viability [1]: 103%
Her2 level [2]: 97.5% (inactive)
viability [3]: 103% (inactive)
viability [4]: 72.5% (inactive)
viability [5]: 40.6% (active)
differential viability (reversal) ([6]; H69AR cells + 2 uM doxorubicin): 5.16% (inactive)
viability [6, 9]: 35.4%
viability [6, 10]: 40.6%
inhibition [7]: 0.27% (inactive)
inhibition [8]: 1.43% (inactive)

CCCCS(=O)(=O)NC1=NCN(C2CCN(Cc3ccccc3)CC2)CN1
viability [1]: 116%
Her2 level [2]: 98.5% (inactive)
viability [3]: 116% (inactive)
viability [4]: 91.5% (inactive)
viability [5]: 111% (inactive)
differential viability (reversal) ([6]; H69AR cells + 2 uM doxorubicin): 9.66% (inactive)
viability [6, 9]: 101%
viability [6, 10]: 111%
inhibition [7]: -2.7% (inactive)
inhibition [8]: -2.22% (inactive)

CCOCCCNC(=O)c1c[nH]c2ccc(S(=O)(=O)Nc3cccc(OC)c3)cc2c1=O
viability [1]: 108%
Her2 level [2]: 106% (inactive)
viability [3]: 108% (inactive)
viability [4]: 83.4% (inactive)
viability [5]: 99.9% (inactive)
differential viability (reversal) ([6]; H69AR cells + 2 uM doxorubicin): 6.57% (inactive)
viability [6, 9]: 93.3%
viability [6, 10]: 99.9%
inhibition [7]: -5.66% (inactive)
inhibition [8]: -8.71% (inactive)

COC(=O)Nc1nnc(CCc2ccccc2)s1
viability [1]: 115%
Her2 level [2]: 97.5% (inactive)
viability [3]: 115% (inactive)
viability [4]: 97.2% (inactive)
viability [5]: 95.2% (inactive)
differential viability (reversal) ([6]; H69AR cells + 2 uM doxorubicin): 14.9% (inactive)
viability [6, 9]: 80.3%
viability [6, 10]: 95.2%
inhibition [7]: -7.07% (inactive)
inhibition [8]: 9.52% (inactive)

COc1cc(-c2nn3c(-c4cccnc4)nnc3s2)cc(OC)c1OC
viability [1]: 101%
Her2 level [2]: 98.5% (inactive)
viability [3]: 101% (inactive)
viability [4]: 90.3% (inactive)
viability [5]: 92.6% (inactive)
differential viability (reversal) ([6]; H69AR cells + 2 uM doxorubicin): 6.8% (inactive)
viability [6, 9]: 85.8%
viability [6, 10]: 92.6%
inhibition [7]: -4.87% (inactive)
inhibition [8]: -4.35% (inactive)

COc1cccc(-c2noc(C3CCCN(C(=O)Cc4ccccc4)C3)n2)c1 (stereo not given)
viability [1]: 95%
Her2 level [2]: 94% (inactive)
viability [3]: 95% (inactive)
viability [4]: 104% (inactive)
viability [5]: 85% (inactive)
differential viability (reversal) ([6]; H69AR cells + 2 uM doxorubicin): -2.34% (inactive)
viability [6, 9]: 87.3%
viability [6, 10]: 85%
inhibition [7]: -0.65% (inactive)
inhibition [8]: -3.97% (inactive)

CN(C#N)c1nc(N2CCOCC2)nc(N2CCOCC2)n1
viability [1]: 111%
Her2 level [2]: 120% (inactive)
viability [3]: 111% (inactive)
viability [4]: 81.7% (inactive)
viability [5]: 92.8% (inactive)
differential viability (reversal) ([6]; H69AR cells + 2 uM doxorubicin): 3.22% (inactive)
viability [6, 9]: 89.5%
viability [6, 10]: 92.8%
inhibition [7]: -1.22% (inactive)
inhibition [8]: 6.35% (inactive)

CC(C(=O)c1ccccc1)n1cnc2ccccc2c1=O (stereo not given)
viability [1]: 94.5%
Her2 level [2]: 87% (inactive)
viability [3]: 94.5% (inactive)
viability [4]: 86.6% (inactive)
viability [5]: 89.6% (inactive)
differential viability (reversal) ([6]; H69AR cells + 2 uM doxorubicin): 9.12% (inactive)
viability [6, 9]: 80.5%
viability [6, 10]: 89.6%
inhibition [7]: -5.73% (inactive)
inhibition [8]: 2.42% (inactive)

Oc1ccccc1C1=Nc2nc3ccccc3n2C(c2ccccc2)C1 (stereo not given)
viability [1]: 75.5%
Her2 level [2]: 86.5% (inactive)
viability [3]: 75.5% (inactive)
viability [4]: 103% (inactive)
viability [5]: 65% (inactive)
differential viability (reversal) ([6]; H69AR cells + 2 uM doxorubicin): -12.7% (inactive)
viability [6, 9]: 77.7%
viability [6, 10]: 65%
inhibition [7]: -7.24% (inactive)
inhibition [8]: -1.15% (inactive)

COc1cc(OC)cc(C(=O)N2c3ccc(F)cc3CCC2C)c1 (stereo not given)
viability [1]: 94.5%
Her2 level [2]: 89% (inactive)
viability [3]: 94.5% (inactive)
viability [4]: 112% (inactive)
viability [5]: 97.5% (inactive)
differential viability (reversal) ([6]; H69AR cells + 2 uM doxorubicin): 6.82% (inactive)
viability [6, 9]: 90.7%
viability [6, 10]: 97.5%
inhibition [7]: -0.14% (inactive)
inhibition [8]: -3.02% (inactive)

O=C(NC1CCCC1)c1ccc2nc[nH]c2c1
viability [1]: 93.5%
Her2 level [2]: 94.5% (inactive)
viability [3]: 93.5% (inactive)
viability [4]: 103% (inactive)
viability [5]: 91.2% (inactive)
differential viability (reversal) ([6]; H69AR cells + 2 uM doxorubicin): 9.56% (inactive)
viability [6, 9]: 81.7%
viability [6, 10]: 91.2%
inhibition [7]: -6.23% (inactive)
inhibition [8]: -0.79% (inactive)

COc1ccc(-c2cc(C(=O)N3CCN(Cc4ccccc4)CC3)no2)cc1OC
viability [1]: 99%
Her2 level [2]: 64.5% (inactive)
viability [3]: 99% (inactive)
viability [4]: 81.5% (inactive)
viability [5]: 98.5% (inactive)
differential viability (reversal) ([6]; H69AR cells + 2 uM doxorubicin): 20.8% (inactive)
viability [6, 9]: 77.8%
viability [6, 10]: 98.5%
inhibition [7]: -5.68% (inactive)
inhibition [8]: 9% (inactive)

CCCNS(=O)(=O)c1ccc(OCC(=O)NCc2ccc3c(c2)OCO3)cc1
viability [1]: 105%
Her2 level [2]: 89.5% (inactive)
viability [3]: 105% (inactive)
viability [4]: 88.2% (inactive)
viability [5]: 94.1% (inactive)
differential viability (reversal) ([6]; H69AR cells + 2 uM doxorubicin): 4.96% (inactive)
viability [6, 9]: 89.1%
viability [6, 10]: 94.1%
inhibition [7]: -6.05% (inactive)
inhibition [8]: 11% (inactive)

CCOc1ccccc1-c1nc(-c2ccc(NC(=O)Cc3ccccc3OC)cc2)no1
viability [1]: 90.5%
Her2 level [2]: 114% (inactive)
viability [3]: 90.5% (inactive)
viability [4]: 75.3% (inactive)
viability [5]: 88.6% (inactive)
differential viability (reversal) ([6]; H69AR cells + 2 uM doxorubicin): 5.33% (inactive)
viability [6, 9]: 83.3%
viability [6, 10]: 88.6%
inhibition [7]: 0.93% (inactive)
inhibition [8]: -5.81% (inactive)
